Screens (PubChem)
T cruzi growth-1: blocks T. cruzi growth in NIH3T3 culture; T. cruzi beta-gal in NIH3T3, GalScreen luminescence, 90 h; inhibition, % at 8.34 µM; 77,000 tested, 5.9% active;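 active = mean inhibition above about 93%, with at least 55% of replicates each passing it, limit read from the data, passing the limit was not always enough; inconclusive = only one of those two conditions holds; inactive = neither condition holds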
IDH1 mut inh: blocks human IDH1 R132H reductase activity; diaphorase/resazurin fluorescence, 60 min; inhibition, % at 10 µM; 70,000 tested, 0.18% active; AID 624101; in the data active = inhibition above about 34%; inconclusive = no clear call, values can overlap the other calls; inactive = below about 11%;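 also: 0% = DMSO and 100% = no enzyme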
GASC1 inh: KDM4C (human) demethylase inhibition. Q9H3R0. GST-KDM4C 2-372, H3K9me3 peptide, LANCE TR-FRET. inhibition, % at 12.5 µM. 96,000 tested, 0.15% active;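 active = mean replicate inhibition above about 25%, with at least 55% of replicates also reaching it, limit read from the data, passing the limit was not always enough; inconclusive = only one of those two conditions met; inactive = neither condition met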
Target sequence (Q9H3R0 2-372 limits assumed): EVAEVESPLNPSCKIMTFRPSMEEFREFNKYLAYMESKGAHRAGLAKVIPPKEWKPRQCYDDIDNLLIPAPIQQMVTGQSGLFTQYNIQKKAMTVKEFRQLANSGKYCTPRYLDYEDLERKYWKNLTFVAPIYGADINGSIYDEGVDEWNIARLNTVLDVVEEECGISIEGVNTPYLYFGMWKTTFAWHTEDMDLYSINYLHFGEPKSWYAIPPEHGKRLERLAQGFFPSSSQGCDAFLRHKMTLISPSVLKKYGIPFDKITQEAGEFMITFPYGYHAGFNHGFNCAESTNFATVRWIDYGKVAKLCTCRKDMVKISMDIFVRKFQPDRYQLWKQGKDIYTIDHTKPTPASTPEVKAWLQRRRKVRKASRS
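Material: GST-tagged GASC-1 (JMJD2C) catalytic fragment, aa 2-372 / Quantity: enzyme final amount 10 nM / Medium: HEPES buffer, pH 7.5, plus ascorbate / Doses: one test concentration per compound / Incubation: 30 min reaction, 60 min detection, RT / Measured by: LANCE TR-FRET / Read-out: inhibition from TR-FRET ratio decrease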
T cruzi growth-2: inhibitors of T. cruzi proliferation. 5,600 tested, 72% active. T. cruzi beta-gal in NIH3T3, GalScreen luminescence, 90 h. inhibition, % at 8.35 µM. AID 651739. shares compounds with T cruzi growth-1;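 active = mean replicate inhibition above about 95% and at least 55% of replicates individually reaching it, limit read from the data; inconclusive = only one of the two criteria is met; inactive = neither criterion is met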
T cruzi growth-3: Trypanosoma cruzi proliferation inhibition; shares compounds with T cruzi growth-1; T. cruzi beta-gal in NIH3T3, GalScreen luminescence, 90 h; inhibition, % at 2.09 µM; 5,600 tested, 21% active; AID 651740;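 active = mean inhibition above about 95%, with at least 55% of replicates also reaching it, limit read from the data; inconclusive = meets just one of the two conditions; inactive = meets neither condition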;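 also: plate controls were neutral control median for no effect and positive control median for full effect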
3T3 cytotox: cytotoxicity in mouse NIH/3T3 fibroblasts. shares compounds with T cruzi growth-1. NIH/3T3 viability, CellTiter-Glo ATP luminescence, 90 h. cytotoxicity (signal decrease), % at 8.35 µM. 5,600 tested, 14% active. AID 651742;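 active = mean signal decrease across replicates above about 35% based on untreated-well scatter, with enough replicates individually passing, limit read from the data; inconclusive = no rule stated though some were filed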;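 also: 0% = median of neutral control wells and 100% = median of positive control wells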
3T3 cytotox 2: NIH/3T3 (mouse) viability loss; inhibition, % at 24.9 µM; 5,600 tested, 56% active; NIH/3T3 viability, CellTiter-Glo ATP luminescence, 90 h; AID 651744; shares compounds with T cruzi growth-1;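 active = mean loss of cell viability signal at or above a set limit, and enough replicates individually reaching it; inconclusive = meets only the mean limit or only the replicate share; inactive = meets neither condition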;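 also: 0% = median of neutral control wells and 100% = median of positive control wells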
* hit, by the source's call; ? = inconclusive; . = no result given; ! = not active in a repeat. The sample as a whole holds a higher share of hits than the screen did.

SMILES	T cruzi growth-1	IDH1 mut inh	GASC1 inh	T cruzi growth-2	T cruzi growth-3	3T3 cytotox	3T3 cytotox 2
COc1cccc(-c2ccc3c(c2)O[C@H](CN(C)C(=O)C2CCOCC2)[C@@H](C)CN([C@@H](C)CO)S3(=O)=O)c1	.	3	2	.	.	.	.
COc1ccc(-c2ccc(C#N)c(SCC(=O)Nc3cccc(C(F)(F)F)c3)n2)cc1	.	0	.	.	.	.	.
COc1ccc(NC(=O)CSc2nc3c(c(C(F)(F)F)c2C#N)CCC3)c(OC)c1	.	0	.	.	.	.	.
C[C@H]1CN([C@@H](C)CO)C(=O)c2c(c3ccccc3n2C)-c2ccccc2CO[C@@H]1CN(C)S(=O)(=O)c1ccsc1	114*	.	-4	107*	57	1	9
COc1ccc(NC(=O)N2CCCCN3[C@H](CO)[C@@H](c4ccc(C#CCC(C)C)cc4)[C@H]3C2)cc1	122*	.	-1	88	101*	117*	106*
OC[C@@H]1[C@H](c2ccc(-c3ccccc3F)cc2)[C@@H]2CN(Cc3ccncc3)CCCCN12	?	.	4	107*	26	15	90*
CCCC#Cc1ccc([C@H]2[C@@H](CO)N3CCCCN(Cc4ccncc4)C[C@@H]23)cc1	115*	.	1	101*	28	?	71*
C[C@H](CO)N1C[C@H](C)[C@H](CN(C)C(=O)Cc2ccncc2)Oc2cc(C#CC3CC3)ccc2S1(=O)=O	79	.	2	.	.	.	.
N#Cc1cccc(-c2ccc3c(c2)[C@H]2[C@H](CCN2C(=O)c2ccc4c(c2)OCO4)[C@H](CO)N3)c1	86	.	-3	.	.	.	.
N#Cc1cccc(-c2ccc3c(c2)[C@@H]2[C@@H](CCN2C(=O)c2ccc4c(c2)OCO4)[C@H](CO)N3)c1	?	.	1	97*	73	30	48*
COCC#Cc1ccc([C@H]2[C@H]3CN(S(=O)(=O)c4ccc(OC)cc4)CCCCN3[C@H]2CO)cc1	66	.	-2	.	.	.	.
Cc1cccc(N(CC(=O)NC2CCCCCC2)S(C)(=O)=O)c1C	.	0	.	.	.	.	.
N#C[C@H]1[C@H](c2ccc(C3=CCCC3)cc2)[C@H](CO)N1C(=O)C1CCC1	?	.	1	96*	24	-6	18
O=C(c1ccccn1)N1CC[C@@H]2[C@H](CO)Nc3ccc(-c4ccc(F)cc4)cc3[C@@H]21	.	.	2	.	.	.	.
CCCC#Cc1ccc2c(c1)O[C@@H](CN(C)C(=O)c1ccncc1)[C@@H](C)CN([C@@H](C)CO)S2(=O)=O	108*	-1	1	106*	90	-3	49*
C[C@@H]1CCCCO[C@H](CN(C)Cc2ccncc2)[C@@H](C)CN([C@H](C)CO)C(=O)c2cc(N(C)C)ccc2O1	108*!	4	21	59	-10	13	-1
Cn1c(SCC(=O)c2ccc(Cl)cc2)nnc1-c1ccncc1	.	1	.	.	.	.	.
C[C@@H]1CN([C@H](C)CO)S(=O)(=O)c2ccc(C3=CCCC3)cc2O[C@@H]1CN(C)Cc1ccccc1	109*	-1	5	100*	55	16	107*
CC=Cc1ccc2n(c1=O)C[C@H]1[C@H](CO)[C@@H](C(=O)NCC)N(Cc3ccccc3Cl)[C@@H]21 (mixture of isomers)	-96	.	2	.	.	.	.
CC(=O)Nc1sc2c(c1C(=O)O)CCc1ccccc1-2	.	2	.	.	.	.	.
Cc1noc(C)c1S(=O)(=O)N(C)C[C@@H]1OCCCC[C@H](C)Oc2ccc(NS(=O)(=O)c3ccc(F)cc3)cc2C(=O)N([C@H](C)CO)C[C@@H]1C	108*	5	0	100*	32	-3	25
Cc1cc(C)cc(N(C(C)C(=O)Nc2cccc3ccccc23)S(C)(=O)=O)c1 (configuration not stated)	.	0	.	.	.	.	.
COc1ccc(-c2nc(C#N)c(NCCN3CCOCC3)o2)cc1	.	-1	.	.	.	.	.
Cc1nc(SCC(=O)c2cc3ccccc3oc2=O)c(C(N)=O)c(C)c1C	.	1	.	.	.	.	.
C[C@@H]1CN([C@@H](C)CO)S(=O)(=O)c2ccc(/C=C/c3ccccc3)cc2O[C@@H]1CN(C)Cc1ccccc1	100*	0	-1	97*	110*	17	81*
SMILES	T cruzi growth-1	IDH1 mut inh	GASC1 inh	T cruzi growth-2	T cruzi growth-3	3T3 cytotox	3T3 cytotox 2
Cc1ccc(-c2nnc(SCC(=O)Nc3c(C)cc(C)cc3C)o2)cc1	.	0	.	.	.	.	.
O=C(CSc1nc(-c2ccccc2)c(-c2ccccc2)[nH]1)Nc1ccccc1F	.	0	.	.	.	.	.
CCOc1ccc2nc(SCC(=O)Nc3c(C)cccc3C)[nH]c2c1	.	-1	.	.	.	.	.
COc1ccc(-c2cc(C)nc(SCC(=O)Nc3ccccc3F)n2)cc1	.	0	.	.	.	.	.
CS(=O)(=O)Nc1ccc2c(c1)[C@H]1C[C@H](CC(=O)NCc3ccncc3)O[C@H](CO)[C@H]1O2	-38	0	-2	.	.	.	.
COc1ccc(S(=O)(=O)N(C)C[C@@H]2Oc3cc(C#CC4CC4)ccc3S(=O)(=O)N([C@H](C)CO)C[C@@H]2C)cc1	109*	-2	0	104*	85	12	25*
COC(=O)c1ccccc1NC(=O)CC1Sc2ccc(C(F)(F)F)cc2NC1=O (configuration not stated)	.	0	.	.	.	.	.
C[C@H](CO)N1C[C@H](C)[C@H](CN(C)C(=O)Cc2ccncc2)Oc2cc(C3=CCCC3)ccc2S1(=O)=O	80	.	-1	.	.	.	.
CN(CC(=O)O)S(=O)(=O)c1ccc2ccccc2c1	.	0	.	.	.	.	.
O=S(=O)(c1ccc(F)cc1)N1C[C@H]2[C@@H](c3ccccc31)[C@@H](CO)N2Cc1ccc2c(c1)OCO2	80	.	-3	.	.	.	.
O=C(C[C@@H]1C[C@H]2c3cc(NC(=O)Nc4ccc(C(F)(F)F)cc4)ccc3O[C@H]2[C@H](CO)O1)NCc1ccc(Cl)cc1	-32	0	1	.	.	.	.
C[C@H]1CN([C@@H](C)CO)S(=O)(=O)c2ccc(-c3ccncc3)cc2O[C@H]1CN(C)C(=O)c1ccc2c(c1)OCO2	102*	-1	-2	103*	89	24	44*
Cc1ccccc1C(=O)Nc1ccc(OCC(=O)O)cc1	.	0	.	.	.	.	.
CCc1cnc(N2[C@H](C#N)[C@@H](c3ccc(C#CC(C)C)cc3)[C@H]2CO)s1	83	.	-1	.	.	.	.
C[C@@H]1CCCCO[C@H](CN(C)S(=O)(=O)c2ccc(Cl)cc2)[C@H](C)CN([C@H](C)CO)C(=O)c2cc(NS(=O)(=O)c3ccccc3)ccc2O1	99	5	-1	.	.	.	.
CN(C)CC#Cc1ccc([C@H]2[C@H](CO)N3CCCCN(C(=O)Nc4ccccc4F)C[C@@H]23)cc1	-21	.	4	.	.	.	.
